Reference: ChEMBL document CHEMBL4382215, “Synthesis of new ent-labdane diterpene derivatives from andrographolide and evaluation of their anti-inflammatory activities” (Eur J Med Chem, 2019)
Calls of active or inactive are those of the source. No cut-off for these calls is given here.

Legend:
RAW264.7 [1] = test: Antiinflammatory activity in mouse RAW264.7 cells assessed as inhibition of LPS-induced nitric oxide production preincubated for 3 hrs followed by LPS addition and measured after 24 hrs by griess assay; assay type: functional, cell-based
Method in brief: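 RAW264.7 cells in 96-well plates were exposed to compounds over 0–100 µM for 3 h, then to LPS 1 µg/mL for 24 h. Controls were DMSO without LPS (vehicle) and DMSO with LPS (model). Nitrite in the medium was read with Griess reagent at 540 nm. Percent inhibition was calculated and IC50 derived; hydrocortisone was the positive control.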

RAW264.7 [2] = test: Antiinflammatory activity in mouse RAW264.7 cells assessed as inhibition of LPS-induced IL1beta production preincubated for 3 hrs followed by LPS addition and measured after 24 hrs by ELISA; assay type: functional, cell-based
Method in brief: (§1)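 Cells in 96-well plates were pretreated with DMSO or compound at 5, 10 and 20 µM for 3 h, then stimulated with LPS 1 µg/mL for 24 h. IL-1β and IL-6 in the medium were quantified by commercial ELISA, with OD read at […]. Results are mean ± SD of at least three independent experiments.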

RAW264.7 [3] = test: Antiinflammatory activity in mouse RAW264.7 cells assessed as inhibition of LPS-induced COX2 expression at 5 to 20 uM preincubated for 3 hrs followed by LPS addition and measured after 24 hrs by Western blot analysis; assay type: functional, cell-based
Method in brief: (§2)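 RAW264.7 cells in 6-well plates were pretreated as for ELISA, then given LPS 1 µg/mL for 24 h and lysed with protease inhibitors. 30 µg total protein was run on 10% SDS-PAGE and blotted to nitrocellulose, blocked in 5% skim milk, and probed overnight at 4 °C. Primary antibodies were iNOS 1:200; COX-2, NF-κB, IκBα and p-IκBα 1:2000; β-actin 1:2000 as reference. Detection used HRP secondary and ECL; data from ≥3 independent experiments.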

RAW264.7 [4] = test: Antiinflammatory activity in mouse RAW264.7 cells assessed as inhibition of LPS-induced IL6 production preincubated for 3 hrs followed by LPS addition and measured after 24 hrs by ELISA; assay type: functional, cell-based; method in brief: as §1
RAW264.7 [5] = test: Inhibition of LPS-induced NFkappaB expression in mouse RAW264.7 cells at 5 to 20 uM preincubated for 3 hrs followed by LPS addition and measured after 24 hrs by Western blot analysis; assay type: functional, cell-based; method in brief: as §2
RAW264.7 [6] = test: Cytotoxicity against mouse RAW264.7 cells assessed as effect on cell viability at 3.125 to 100 uM after 24 hrs by CCK8 assay; assay type: cell-based; settings: raw264.7, 24 h
Method in brief: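 Cells were grown in DMEM with 10% FBS and penicillin/streptomycin at 37 °C, 5% CO2. For the assay they were seeded at 5×10^4 cells/well and exposed in serum-free medium to a range of compound concentrations for 24 h, with DMSO as vehicle. Viability was read by CCK-8, in triplicate.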

RAW264.7 [7] = test: Inhibition of LPS-induced IkappaBalpha expression in mouse RAW264.7 cells at 5 to 20 uM preincubated for 3 hrs followed by LPS addition and measured after 24 hrs by Western blot analysis; assay type: functional, cell-based; method in brief: as §2
[8] = molecular target: Transcription factor p65 (Mus musculus) (UniProt Q04207); test: Inhibition of LPS-induced NFkappaB p65 nuclear translocation in mouse RAW264.7 cells at 10 uM preincubated for 2 hrs followed by LPS-stimulation and measured after 12 hrs by DAPI staining based immunofluorescence microscopic analysis; assay type: cell-based
Transcription factor p65 (Mus musculus), sequence (Q04207 whole entry): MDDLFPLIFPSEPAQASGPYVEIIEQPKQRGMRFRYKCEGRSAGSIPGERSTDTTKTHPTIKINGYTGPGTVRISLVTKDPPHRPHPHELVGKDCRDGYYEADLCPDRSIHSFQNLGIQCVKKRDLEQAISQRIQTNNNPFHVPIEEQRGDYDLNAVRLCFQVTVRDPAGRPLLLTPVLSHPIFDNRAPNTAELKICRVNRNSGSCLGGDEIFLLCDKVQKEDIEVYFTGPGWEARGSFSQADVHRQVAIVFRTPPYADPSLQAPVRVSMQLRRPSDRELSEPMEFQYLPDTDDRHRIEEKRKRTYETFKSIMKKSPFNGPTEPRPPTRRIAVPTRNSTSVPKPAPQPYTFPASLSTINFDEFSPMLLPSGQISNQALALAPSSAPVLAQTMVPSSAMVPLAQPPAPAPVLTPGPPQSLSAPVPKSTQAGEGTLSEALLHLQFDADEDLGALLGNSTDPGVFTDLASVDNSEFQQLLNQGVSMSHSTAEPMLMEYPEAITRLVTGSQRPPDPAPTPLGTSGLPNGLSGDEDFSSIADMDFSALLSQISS
Method in brief: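 Cells grown in glass chambers were pretreated with DMSO or compound for 2 h, then given LPS 1 µg/mL for 12 h. They were fixed in 4% paraformaldehyde for 15 min, permeabilized with 0.25% Triton X-100, and labelled with p65 antibody plus AlexaFluor488 secondary. Nuclei were stained with DAPI at 37 °C for 30 min in the dark, and cells were imaged by fluorescence microscopy.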

RAW264.7 [9] = test: Antiinflammatory activity in mouse RAW264.7 cells assessed as inhibition of LPS-induced iNOS expression at 5 to 20 uM preincubated for 3 hrs followed by LPS addition and measured after 24 hrs by Western blot analysis; assay type: functional; method in brief: as §2
[10] = molecular target: T1, NF-kappa-B inhibitor alpha (Mus musculus) (UniProt Q9Z1E3); test: Inhibition of LPS-induced IkappaBalpha phosphorylation in mouse RAW264.7 cells at 5 to 20 uM preincubated for 3 hrs followed by LPS addition and measured after 24 hrs by Western blot analysis; assay type: cell-based; method in brief: as §2
T1 sequence (whole entry): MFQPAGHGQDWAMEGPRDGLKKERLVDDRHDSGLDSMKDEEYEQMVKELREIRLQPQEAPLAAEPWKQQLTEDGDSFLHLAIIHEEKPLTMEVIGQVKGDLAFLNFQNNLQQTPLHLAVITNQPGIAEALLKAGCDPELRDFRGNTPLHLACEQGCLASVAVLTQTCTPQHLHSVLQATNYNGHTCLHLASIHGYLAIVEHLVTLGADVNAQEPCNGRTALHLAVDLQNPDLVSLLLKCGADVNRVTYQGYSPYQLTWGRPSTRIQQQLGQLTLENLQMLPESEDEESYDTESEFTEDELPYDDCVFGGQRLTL

Structure (SMILES)	IC50 (RAW264.7 [1])	further results
C=C1CCC2[C@](C)(CO)[C@H](O)CC[C@@]2(C)[C@@H]1CCOC(=O)c1cccnc1 (stereo partly drawn)	> 50 µM	–
C=C1CC[C@@H]2[C@](C)(CO)[C@H](O)CC[C@@]2(C)[C@@H]1C/C=C1/C(=O)OC[C@H]1O [ANDROGRAPHOLIDE]	8.81 µM	–
C=C1CCC2[C@](C)(CO)[C@H](O)CC[C@@]2(C)[C@@H]1CCOC(=O)c1ccc([N+](=O)[O-])cc1 (stereo partly drawn)	37.3 µM	–
C=C1CCC2[C@](C)(CO)[C@H](O)CC[C@@]2(C)[C@@H]1CCn1ccc(=O)[nH]c1=O (stereo partly drawn)	> 100 µM	–
C=C1CCC2[C@](C)(CO)[C@H](O)CC[C@@]2(C)[C@@H]1CCn1ccnc1 (stereo partly drawn)	> 50 µM	–
C=C1CCC2[C@](C)(CO)[C@H](O)CC[C@@]2(C)[C@@H]1CCn1c(N)nccc1=O (stereo partly drawn)	> 100 µM	–
C=C1CCC2[C@](C)(CO)[C@H](O)CC[C@@]2(C)[C@@H]1CCOC(=O)c1ccccc1[N+](=O)[O-] (stereo partly drawn)	35.2 µM	–
C=C1CCC2[C@](C)(CO)[C@H](O)CC[C@@]2(C)[C@@H]1CCOc1ccc(-c2cc(=O)c3cc(C)ccc3o2)cc1 (stereo partly drawn)	> 100 µM	–
C=C1CCC2[C@](C)(CO)[C@H](O)CC[C@@]2(C)[C@@H]1CCn1cnc2c(N)ncnc21 (stereo partly drawn)	> 100 µM	–
C=C1CCC2[C@](C)(CO)[C@H](O)CC[C@@]2(C)[C@@H]1CCOc1ccc([N+](=O)[O-])cc1 (stereo partly drawn)	3.38 µM	inhibition (RAW264.7 [2]): Dose-dependent effect; inhibition (RAW264.7 [3]): Active; inhibition (RAW264.7 [4]): Dose-dependent effect; inhibition (RAW264.7 [5]): Active; Activity (RAW264.7 [6]): Non-Toxic; inhibition (RAW264.7 [7]): Active; inhibition [8]: Active; inhibition (INH) (RAW264.7 [9]): 100%; inhibition [10]: Active
C=C1CCC2[C@](C)(CO)[C@H](O)CC[C@@]2(C)[C@@H]1CCOc1ccc2ccc(=O)oc2c1 (stereo partly drawn)	> 50 µM	–
C=C1CCC2[C@](C)(CO)[C@H](O)CC[C@@]2(C)[C@@H]1CCn1cncn1 (stereo partly drawn)	> 100 µM	–
C=C1CCC2[C@](C)(CO)[C@H](O)CC[C@@]2(C)[C@@H]1CCOc1ccc(C(C)(C)C)cc1 (stereo partly drawn)	35.8 µM	–

More lines, main results first:

IC50 (RAW264.7 [1])	Structure (SMILES)	further results
44.7 µM	C=C1CCC2[C@](C)(CO)[C@H](O)CC[C@@]2(C)[C@@H]1CCOc1cccc2ccccc12 (stereo partly drawn)	–
> 100 µM	C=C1CCC2[C@](C)(CO)[C@H](O)CC[C@@]2(C)[C@@H]1CCOc1ccc2oc(-c3ccccc3)cc(=O)c2c1 (stereo partly drawn)	–
40.2 µM	C=C1CCC2[C@](C)(CO)[C@H](O)CC[C@@]2(C)[C@@H]1CCOc1ccc(Br)cc1 (stereo partly drawn)	–
47.7 µM	C=C1CCC2[C@](C)(CO)[C@H](O)CC[C@@]2(C)[C@@H]1CCOc1ccccc1O (stereo partly drawn)	–
> 100 µM	C=C1CCC2[C@](C)(CO)[C@H](O)CC[C@@]2(C)[C@@H]1CCOC(=O)c1ccccc1 (stereo partly drawn)	–
12.8 µM	C=C1CCC2[C@](C)(CO)[C@H](O)CC[C@@]2(C)[C@@H]1CCOc1ccc(Oc2ccccc2)cc1 (stereo partly drawn)	–
